Measured values reported in ChEMBL document CHEMBL3751740, “New MKLP-2 inhibitors in the paprotrain series: Design, synthesis and biological evaluations” (Bioorg Med Chem, 2016).

Experiments:
[1] = molecular target: T1, Kinesin-like protein KIF3C (Homo sapiens) (UniProt O14782); assay: Inhibition of porcine brain microtubule-stimulated human recombinant GST-tagged KIF3C ATPase activity at 1 mM by microplate reader in presence of Mg2+ ATP relative to control
T1 sequence (whole entry): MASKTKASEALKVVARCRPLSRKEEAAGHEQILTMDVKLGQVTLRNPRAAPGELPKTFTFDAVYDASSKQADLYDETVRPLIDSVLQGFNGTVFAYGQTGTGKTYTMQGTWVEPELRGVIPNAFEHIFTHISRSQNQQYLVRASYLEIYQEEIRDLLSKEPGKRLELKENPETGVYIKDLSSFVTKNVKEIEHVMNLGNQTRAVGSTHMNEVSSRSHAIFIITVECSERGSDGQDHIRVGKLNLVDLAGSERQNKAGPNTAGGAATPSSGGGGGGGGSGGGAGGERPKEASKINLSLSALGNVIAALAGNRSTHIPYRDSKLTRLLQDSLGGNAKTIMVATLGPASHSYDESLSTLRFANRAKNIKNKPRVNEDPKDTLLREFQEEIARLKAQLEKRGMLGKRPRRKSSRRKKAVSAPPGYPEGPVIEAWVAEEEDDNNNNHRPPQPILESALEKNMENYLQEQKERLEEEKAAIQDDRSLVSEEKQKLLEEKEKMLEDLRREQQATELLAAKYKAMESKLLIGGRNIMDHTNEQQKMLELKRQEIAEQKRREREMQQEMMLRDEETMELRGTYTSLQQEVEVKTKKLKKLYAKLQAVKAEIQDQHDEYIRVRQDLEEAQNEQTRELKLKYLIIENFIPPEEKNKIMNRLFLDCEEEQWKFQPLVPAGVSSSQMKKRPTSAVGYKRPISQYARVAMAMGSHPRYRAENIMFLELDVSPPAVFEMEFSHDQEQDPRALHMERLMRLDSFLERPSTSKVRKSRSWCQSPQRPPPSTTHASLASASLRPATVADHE
How it was run: (§1)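 Motor domain at 15 µM final, in 7.5 mM PIPES-NaOH pH 7.0 with […], 10 µM Taxol, ELIPA 1 and 2 reagents and 1.25 mg/mL microtubules. AMP-PNP, a slowly hydrolysable ATP analog and general ATPase inhibitor, tested at 1 mM. Reaction started with 1 mM Mg2+ATP at 22 °C and read kinetically at 360 nm. Run in triplicate.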

[2] = molecular target: T2, Kinesin-1 heavy chain (Homo sapiens) (UniProt P33176); assay: Inhibition of porcine brain microtubule-stimulated human recombinant GST-tagged Kif5B ATPase activity at 1 mM by microplate reader in presence of Mg2+ ATP relative to control; how it was run: as §1
T2 sequence (whole entry): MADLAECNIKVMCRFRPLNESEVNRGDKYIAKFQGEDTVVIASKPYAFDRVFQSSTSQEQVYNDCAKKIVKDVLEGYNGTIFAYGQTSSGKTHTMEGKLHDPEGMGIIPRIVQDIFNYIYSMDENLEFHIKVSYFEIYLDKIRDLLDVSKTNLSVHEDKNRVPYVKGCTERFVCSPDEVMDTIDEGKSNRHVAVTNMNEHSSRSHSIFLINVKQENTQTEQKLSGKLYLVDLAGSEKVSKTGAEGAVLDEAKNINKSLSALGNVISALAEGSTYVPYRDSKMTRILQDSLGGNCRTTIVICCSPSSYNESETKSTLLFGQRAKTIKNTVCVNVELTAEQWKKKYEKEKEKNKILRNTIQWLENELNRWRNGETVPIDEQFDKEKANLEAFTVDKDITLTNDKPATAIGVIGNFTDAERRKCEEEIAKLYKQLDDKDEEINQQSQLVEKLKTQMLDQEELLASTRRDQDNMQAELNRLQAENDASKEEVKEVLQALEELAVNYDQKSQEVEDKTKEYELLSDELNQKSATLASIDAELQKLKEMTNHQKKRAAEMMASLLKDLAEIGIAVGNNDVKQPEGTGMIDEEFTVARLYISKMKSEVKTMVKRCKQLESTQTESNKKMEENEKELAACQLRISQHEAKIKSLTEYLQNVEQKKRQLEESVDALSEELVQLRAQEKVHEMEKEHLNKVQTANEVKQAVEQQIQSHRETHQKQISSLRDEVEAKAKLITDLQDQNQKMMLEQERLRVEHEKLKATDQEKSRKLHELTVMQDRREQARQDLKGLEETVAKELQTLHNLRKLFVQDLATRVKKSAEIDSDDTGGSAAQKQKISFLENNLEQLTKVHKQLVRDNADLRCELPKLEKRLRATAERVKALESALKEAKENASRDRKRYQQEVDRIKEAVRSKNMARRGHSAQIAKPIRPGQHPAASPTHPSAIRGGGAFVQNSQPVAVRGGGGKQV

[3] = Growth inhibition of human PK59 cells incubated for 4 days by WST-1 assay; assay type: functional; details: PK-59, 96 h
How it was run: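 Cells were kept at 37 °C under 5% CO2 and plated on day 0 at 500–5000 cells/well. On day 1 they received ten concentrations from 0.0025 to 50 µM (final), in triplicate. On day 4 WST-1 was added, followed by 30 min–4 h incubation and absorbance at 450 nm. GI50 is the concentration killing 50% of cells.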

Question: Which inhibition [1] does the source give for `Nc1ncnc2c1ncn2[C@@H]1O[C@H](COP(=O)(O)OP(=O)(O)NP(=O)(O)O)[C@@H](O)[C@H]1O` here?
Answer: > 30%

Question: And the inhibition [2]?
Answer: > 30%

Question: Which GI50 [3] does the source give for `COc1ccc2[nH]cc(/C(C#N)=C/c3cccnc3)c2c1` here?
Answer: > 50 µM
